We go through 72 compounds from ChEMBL document CHEMBL4513216, “Probing the Open Global Health Chemical Diversity Library for Multistage-Active Starting Points for Next-Generation Antimalarials” (ACS Infect Dis, 2020).

This series is described as follows: Toxicity liver stage against HepG2, at 10uM. Type of series: cell-based. Also on record: test concentration 10 uM, cell line HepG2-A16-CD81EGFP. The following applies: human, HepG2-A16-CD81EGFP cells; read-out: INHIBITION
Put shortly:
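Uninfected HepG2-A16-CD81EGFP cells, 3 × 10^3 per well, 1536-well, plated on prespotted compound at 10 μM final, parasite-free screening media added to match infected plates; puromycin 10 μM positive, DMSO 0.5% negative; run in parallel with 48 h PbLuc assay at 37 °C, 5% CO2; viability by CellTiter-Glo luminescence, normalized to controls.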
Regarding `CC(C)(C)CN1CC(COc2ccccc2)Oc2ccncc2S1(=O)=O` (configuration not stated), the cytotoxicity at 10 µM is -65.3%. The value for `CC(C)n1ncc2c1NC(=O)CC21C(=O)Nc2c(Br)cc(Cl)cc21` (configuration not stated) was 5.99%; that for `O=C(CCNC(=O)c1cnccn1)Nc1ncc[nH]1` was -44.7%. For `O=c1ccc(-n2ccnc2)nn1CCNS(=O)(=O)c1ccc(Br)cc1` the value was -7.21%; for `Cc1ccc(N2CCC3(CCN(Cc4csc(C)n4)CC3)CC2)nn1`, 9.43%; for `Cc1cc(NC(=O)CCn2nc(C)c3ccccc32)n(C(C)C)n1`, 4.95%. The value for `CC(=O)Nc1ccc(CCC2(NC(=O)C3CC3)CCCCC2)cn1` was 13.4%; that for `CCN1CCCC(O)(c2nc(C)c(CCOc3ccc(F)cc3)s2)CC1` (configuration not stated) was -22.4%; that for `Cc1cccc(CN2CCOC(C)(C(=O)N3CCOCC3)C2)n1` (configuration not stated) was -9.19%. Take `COCCN(C(=O)c1ccccn1)c1nc2c(s1)CCc1c-2cnn1C`: the cytotoxicity at 10 µM was -13.8%. The value for `Cc1cc(-c2ccccc2C(=O)O)nc(C2CCCCN2C)n1` (configuration not stated) was -0.168%. For `O=C(O)C1(Cc2cccc(-c3ccc(F)c(F)c3)c2)CCOCC1` the value was -2.5%. Take `Fc1ccc(CN2CCCC(c3nnc(-c4cnccn4)o3)C2)cc1F` (configuration not stated): the cytotoxicity at 10 µM was -8.03%.

As for `COc1ccc2c(c1)CC(NCc1cccc(NC(C)=O)c1)CC2` (configuration not stated), the cytotoxicity at 10 µM was -39.2%. As to `COCCn1nc(C(=O)N2CCN(C)CC2C)ccc1=O` (configuration not stated), the cytotoxicity at 10 µM was -0.451%. The value for `O=c1oc(-c2ccc(F)cc2)nn1CC1CCCCO1` (configuration not stated) was 2.35%; that for `COc1ccc(C2CCN(S(=O)(=O)CCCC#N)CC2)cc1` was 7.13%; that for `CC(C)c1csc(C2CCCN(C(=O)c3ccc[nH]3)C2)n1` (configuration not stated) was -48.6%. For `Cc1cnn(C2CN(CCOc3ccccc3C#N)C2)c1` the value was -8.88%; for `O=C(C1CCCCN1Cc1nccn1CC(F)(F)F)N1CCCC1` (configuration not stated), 14.2%. For `CCC(CC)C(=O)NCC1(NC(C)c2ccccc2)CCOCC1` (configuration not stated) the value was 14.7%. As for `O=c1oc(-c2cccs2)nn1CC(O)c1ccc2c(c1)CCC2` (configuration not stated), the cytotoxicity at 10 µM was 5.33%. The value for `COCCN1CCCC1c1cccc2c1OCCO2` (configuration not stated) was -9.54%; that for `Fc1ccc(OCC2CCCO2)c(NCc2cn3cccnc3n2)c1` (configuration not stated) was -6.31%. The value for `COCCN(Cc1cccnc1)S(=O)(=O)c1cc(C)ccc1F` was 10.3%. For `COc1cccc2c1OCC(NC(=O)NCCc1ccccn1)C2` (configuration not stated) the value was 5.69%; for `CCCc1nnc(NC(=O)N2CCCC2c2ccncc2)s1` (configuration not stated), 5.36%.

Turning to `COC(=O)C(C)N1CCCc2cc(OC)ccc2C1` (configuration not stated), the cytotoxicity at 10 µM was 11%. For `CC(C)Cc1nc(CN(C)CCOc2ccc(F)cc2)no1` the value was -4.68%; for `Cc1cc(CS(=O)(=O)C(C)C(=O)N(C)c2ccccc2)on1` (configuration not stated), 2.74%. For `CN(CC1CCN(CCO)CC1)CC(O)c1ccc(F)cc1F` (configuration not stated) the value was -59.3%. The value for `Cc1ccc2c(c1)OC(C)CN2C(=O)Cc1ccc(C)nc1` (configuration not stated) was -44.2%; that for `CCOCc1ccccc1NC(=O)NC1CCN(C2CCCC2)C1` (configuration not stated) was 9.42%; that for `CN1Cc2ccccc2CC2(CCN(C(=O)[C@H]3CCCO3)CC2)C1=O` was -113%. Regarding `CC(=O)N1CCC(c2nnc3ccc(C(=O)NCCN(C)C)cn23)C1` (configuration not stated), the cytotoxicity at 10 µM was -104%. The value for `O=C(COc1ccc(F)cc1)N1CCO[C@H]2[C@@H](OCC3CC3)CC[C@@H]21` was -101%.

For `Cc1noc([C@H]2C[C@H]3CN(C(=O)C4CCOCC4)CC[C@@H]3O2)n1`, the cytotoxicity at 10 µM is -72.6%. For `CN(C)Cc1csc(-c2nccn2CCc2cccnc2)c1` the value was -51.2%. For `CCc1ncc(C(=O)N(C)CCc2nc3cc(OC)ccc3[nH]2)cn1` the value was -47.4%.

`COC(=O)NCC(=O)N1CCCn2nc(CN3CC[C@H](F)C3)cc2C1`: the cytotoxicity at 10 µM turned out to be 13%.

For the compound `CNc1ccnc(N2CC[C@@](O)(C3CCOCC3)[C@H](C)C2)n1`, the cytotoxicity at 10 µM worked out at 8.64%.

Regarding `Cc1nn(CC(=O)NCc2cc3n(n2)CCCN(CC(C)C)C3)cc1Cl`, the cytotoxicity at 10 µM was found to be 1.95%. For `CCc1nnc(CN(C)c2nccc(CCC(F)(F)F)n2)o1` the value was 7.4%; for `N[C@@H]1CCN(Cc2cccc(N3CCOCC3)c2)C[C@H]1O`, 11.8%; for `CCCc1nnc2sc(CC3CN(Cc4ccccc4)CCO3)nn12` (configuration not stated), 5.3%. For `CC1CCCN1Cc1cccc(C(=O)Nc2ccc3c(c2)CCC3=O)c1` (configuration not stated) the value was -30.9%; for `CCSCCn1cc(-c2ncc[nH]2)nn1`, -41.4%; for `OC1(CN2CCCCC2)CCN(c2ccc(C(F)(F)F)cn2)C1` (configuration not stated), -11%.

Consider `O=C(C1CCCO1)N1CCc2onc(-c3ccc(Cl)cc3)c2C1` (configuration not stated), for which the cytotoxicity at 10 µM was -65.8%.

On to `CC(C)Cc1cc(C(=O)NC(C)(C)CN2CCCCCC2)on1`, for which the cytotoxicity at 10 µM was -4.75%. The value for `Cc1nn(C)cc1-c1ccnc(NCCN)n1` was -0.571%; that for `CN(C)CCCN(C)c1nccc(N2CCN[C@H]3CS(=O)(=O)C[C@H]32)n1` was -0.0813%; that for `CNC(=O)Cn1c(-c2ccco2)nn(-c2ccccc2OC)c1=O` was 2.51%. For `CC(=O)NCC1CCN(c2cc(C(C)C)nc3ccnn23)CC1` the value was 6.64%; for `COc1cc(CN(C)C(C)c2ccccn2)cc2c1OCO2` (configuration not stated), 8.97%. As to `O=C(Cc1ccsc1)N1CCCC(c2n[nH]c3nccnc23)C1` (configuration not stated), the cytotoxicity at 10 µM was 1.98%. The value for `COc1c(CNC2CCc3cc(Cl)ccc32)c(C)nn1C` (configuration not stated) was 5.64%. The value for `CCCc1nc(CNCC2CCCN2c2cccnn2)no1` (configuration not stated) was -9.52%. The value for `CS(=O)(=O)NC1CCN(C(=O)NCc2cccnc2)CC1` was 0.796%; that for `COc1ccccc1N1CCC(CNCc2cccc(OC)c2OC)C1` (configuration not stated) was 0.445%; that for `CCN(CCNC(=O)c1ccccc1OCCOC)C1CC1` was 11.7%. `Cc1ncc(CNCCO)c2cc(C(=O)c3ccc(Br)cc3)oc12`: the cytotoxicity at 10 µM worked out at 15.2%.

As for `CN1C(=O)CCC12CCCN(Cc1nccs1)C2` (configuration not stated), the cytotoxicity at 10 µM was -68.8%. As for `CCOc1ccc(CNCC(O)c2ccccc2)cc1Cl` (configuration not stated), the cytotoxicity at 10 µM was -3.4%. The value for `CC1CCN(C(=O)[C@@H]2C[C@H]3OCC[C@H]3N(Cc3ccoc3)C2)CC1` was -72.5%. Turning to `Cc1cccc(N2CCOCC3(C2)CN(c2ccccc2)C(=O)CO3)n1` (configuration not stated), the cytotoxicity at 10 µM was -4.53%. For `COCc1nn(C(C)C)c2c1CCN(Cc1ccc(C)o1)C2` the value was 2.32%. The value for `O=C(CSc1nnc(N2CCNCC2)s1)Nc1ccccc1` was 2.84%. For `CNC(=O)COC1COC2(CCN(Cc3ccncc3F)CC2)C1` (configuration not stated) the value was 7.37%; for `Cc1cccc(CN2CCC3(CCN(c4cccnc4)C3=O)C2)n1` (configuration not stated), -1.63%; for `CN(Cc1cn2c(n1)CN(Cc1ccc(F)cc1)CC2)Cc1ccco1`, -77%.

In the case of `CCn1ncc2c1CN(CCc1cccc(Cl)c1)CC2COC` (configuration not stated), the cytotoxicity at 10 µM was -98.4%.
